pKi: −log10 of the molar value. Active and inactive are the calls of the source. No cut-off for these calls is given here.
Tests used:
[1] = biological target: Translocator protein (Rattus norvegicus, UniProt P16257); assay: Displacement of [3H]PK11195 from TSPO receptor in rat kidney membranes; assay type: cell membranes, Membrane
[2] = organism: Rattus norvegicus; assay: Displacement of [3H]Ro15-1788 from CBR in rat cerebral cortex at 10 uM; assay type: tissue-based
In short: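 Rat cerebral cortex membranes were washed free of endogenous GABA, then incubated with 0.4 nM [3H]Ro15-1788 for 90 min at 0 °C in 50 mM Tris-citrate pH 7.4. Compound was present at 10 μM and the result given as % inhibition of binding.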

[3] = Antiproliferative activity against human U87MG cells assessed as cell viability at 1000 times Ki after 24 hrs by MTS assay relative to untreated control; assay type: functional, U-87MG ATCC
In short: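 U87MG cells grown in RPMI with 10% FBS, glutamine, antibiotics and non-essential amino acids at 37 °C. […] MTS colorimetric read-out, expressed as % of DMSO-treated control (100%). Triplicate wells, 3 experiments, mean ± SEM.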

[4] = system: U-87 MG; assay: Induction of mitochondrial membrane depolarization in human U87MG cells assessed as increase in JC-1 monomer formation at 30 times Ki after 12 to 48 hrs by flow cytometric analysis; assay type: functional, cell-based; details: U-87MG ATCC
In short: (§1)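 U87MG cells were exposed to compound at 30 times Ki, or to DMSO control, for 12, 24 or 48 h, with CCCP as positive control in each experiment. Collected cells were stained with JC-1 for 30 min at room temperature in the dark, then analysed by flow cytometry: aggregates in FL2, monomers in FL1, gated on forward/side scatter. Read-out was % of cells in the lower-right (depolarized) quadrant; three independent experiments.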

[5] = system: U-87 MG; assay: Induction of mitochondrial membrane depolarization in human U87MG cells assessed as change in membrane potential at 30 times Ki after 48 hrs by flow cytometric analysis; assay type: functional, U-87MG ATCC; in short: as §1
[6] = system: U-87MG ATCC; assay: Antiproliferative activity against human U87MG cells assessed as reduction in cell viability at 30 times Ki after 24 hrs by trypan blue exclusion assay
[7] = system: U-87MG ATCC; assay: Antiproliferative activity against human U87MG cells assessed as reduction in cell viability at 30 times Ki after 48 hrs by trypan blue exclusion assay
[8] = system: U-87MG ATCC; assay: Antiproliferative activity against human U87MG cells assessed as reduction in cell viability at 30 times Ki after 72 hrs by trypan blue exclusion assay
[9] = system: U-87MG ATCC; assay: Antiproliferative activity against human U87MG cells assessed as reduction in cell viability at 150 times Ki after 24 hrs by trypan blue exclusion assay

Chain of Translocator protein (P16257 whole entry, looked up): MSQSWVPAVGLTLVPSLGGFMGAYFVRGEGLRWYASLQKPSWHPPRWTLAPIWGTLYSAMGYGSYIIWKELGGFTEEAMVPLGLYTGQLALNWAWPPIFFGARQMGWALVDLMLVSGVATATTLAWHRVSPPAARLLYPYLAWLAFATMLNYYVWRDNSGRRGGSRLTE

SMILES | pKi [1] | other results
CCN(CC)C(=O)c1coc(-c2ccccc2)n1 | < 5.00 | –
CCCCN(CCCC)C(=O)Cc1coc(-c2ccccc2)n1 | 6.46 | inhibition [2]: < 25%
CCCCCCN(CCCCCC)C(=O)c1cc(-c2ccccc2)no1 | 5.15 | –
CCCN(CCC)C(=O)c1cc(-c2ccccc2)on1 | < 5.00 | –
CCCCN(CCCC)C(=O)C(=O)c1c(-c2ccc(Cl)cc2)[nH]c2ccc(Cl)cc12 | – | Activity [3]: 76%
CCCCCN(CCCCC)C(=O)c1cc(-c2ccccc2)on1 | 6.42 | –
CCN(Cc1ccccc1)C(=O)c1coc(-c2ccccc2)n1 | 5.26 | –
CCCCN(CCCC)C(=O)Cc1coc(-c2ccc(F)cc2)n1 | 7.06 | –
CCCCN(CCCC)C(=O)c1cc(-c2ccccc2)on1 | 6.21 | –
CCCCCCN(CCCCCC)C(=O)Cc1coc(-c2ccccc2)n1 | 6.82 | inhibition [2]: < 25%
CCCCCCN(CCCCCC)C(=O)c1cc(-c2ccc(Cl)cc2)on1 | < 5.00 | –
CCCN(CCC)C(=O)Cc1coc(-c2ccc(F)cc2)n1 | 5.79 | –
CCCCCCN(CCCCCC)C(=O)c1cc(-c2ccccc2)on1 | 5.24 | –
CCCCCN(CCCCC)C(=O)Cc1nc(-c2ccccc2)no1 | 6.88 | –
CCCCN(CCCC)C(=O)c1cc(-c2ccccc2)no1 | 6.19 | –
CCCCCN(CCCCC)C(=O)Cc1coc(-c2ccccc2)n1 | 7.49 | inhibition [2]: < 25%; Activity [3]: 9.3%; Activity [4]: Active; Activity [5]: 24%; Activity [6]: Active; Activity [7]: Active; Activity [8]: Active; Activity [9]: Active
CCN(CC)C(=O)c1nc(-c2ccccc2)no1 | < 5.00 | –
CCN(Cc1ccccc1)C(=O)c1nc(-c2ccccc2)no1 | 5.31 | –
CCCCCCN(CCCCCC)C(=O)Cc1nc(-c2ccccc2)no1 | 5.96 | –
CCCN(CCC)C(=O)c1nc(-c2ccccc2)no1 | < 5.00 | –
CCCCCCN(CCCCCC)C(=O)c1coc(-c2ccccc2)n1 | 5.34 | –
CCCCN(CCCC)C(=O)c1nc(-c2ccccc2)no1 | 6.11 | –
CCCCCN(CCCCC)C(=O)Cc1nc(-c2ccc(Cl)cc2)no1 | 6.82 | –
CCCCN(CCCC)C(=O)Cc1nc(-c2ccccc2)no1 | 6.31 | –
CCCCN(CCCC)C(=O)Cc1coc(-c2ccc(C)cc2)n1 | 6.31 | –
CCCN(CCC)C(=O)c1coc(-c2ccccc2)n1 | < 5.00 | –

SMILES | pKi [1] | other results
CCCCCN(CCCCC)C(=O)c1cc(-c2ccccc2)no1 | 6.42 | –
CCCCN(CCCC)C(=O)Cc1coc(-c2ccc(Cl)cc2)n1 | 6.75 | –
CCCN(CCC)C(=O)Cc1coc(-c2ccc(Cl)cc2)n1 | 6.03 | –
CCCCCN(CCCCC)C(=O)Cc1cc(-c2ccccc2)on1 | 7.29 | Activity [3]: 24.8%
CCCCCCN(CCCCCC)C(=O)Cc1coc(-c2ccc(F)cc2)n1 | 6.80 | –
CCCCCN(CCCCC)C(=O)Cc1coc(-c2ccc(Cl)cc2)n1 | 7.35 | Activity [3]: 72.6%
CCCN(CCC)C(=O)Cc1nc(-c2ccccc2)no1 | 5.36 | –
CCCN(CCC)C(=O)Cc1nc(-c2ccc(Cl)cc2)no1 | 5.47 | –
CCCCN(C)C(=O)c1nc(-c2ccccc2)no1 | < 5.00 | –
CCCCCCN(CCCCCC)C(=O)c1nc(-c2ccccc2)no1 | 5.38 | –
CCCCCN(CCCCC)C(=O)Cc1coc(-c2ccc(F)cc2)n1 | 7.96 | Activity [3]: 98%
CCCCCN(CCCCC)C(=O)Cc1coc(-c2ccc(C)cc2)n1 | 7.17 | Activity [3]: 5.3%
CCCCCCN(CCCCCC)C(=O)Cc1coc(-c2ccc(Cl)cc2)n1 | 6.15 | –
CCCCCCN(CCCCCC)C(=O)c1cc(-c2ccc(C)cc2)no1 | 5.57 | –
CCCCCN(CCCCC)C(=O)c1nc(-c2ccccc2)no1 | 6.04 | –
CCCCCN(CCCCC)C(=O)Cc1cc(-c2ccccc2)no1 | 6.59 | –
CCCCCCN(CCCCCC)C(=O)Cc1nc(-c2ccc(Cl)cc2)no1 | 5.49 | –
CCCN(CCC)C(=O)Cc1coc(-c2ccccc2)n1 | 5.77 | inhibition [2]: < 25%
CCCN(CCC)C(=O)c1cc(-c2ccc(Cl)cc2)on1 | < 5.00 | –
CCCCCCN(CCCCCC)C(=O)Cc1coc(-c2ccc(C)cc2)n1 | 6.06 | –
CCCCN(C)C(=O)c1coc(-c2ccccc2)n1 | < 5.00 | –
CCCCCN(CCCCC)C(=O)c1coc(-c2ccccc2)n1 | 6.21 | –
CCCCN(CCCC)C(=O)c1coc(-c2ccccc2)n1 | 5.46 | –
CCCN(CCC)C(=O)Cc1coc(-c2ccc(C)cc2)n1 | 5.66 | –
CCCCN(CCCC)C(=O)Cc1nc(-c2ccc(Cl)cc2)no1 | 6.57 | –
CCCN(CCC)C(=O)c1cc(-c2ccccc2)no1 | < 5.00 | –

Reference: ChEMBL document CHEMBL1828580, “Tertiary amides with a five-membered heteroaromatic ring as new probes for the translocator protein” (Eur J Med Chem, 2011)
